From ChEMBL document CHEMBL3112490, “Ionic liquid mediated synthesis of mono- and bis-spirooxindole-hexahydropyrrolidines as cholinesterase inhibitors and their molecular docking studies” (Bioorg Med Chem, 2014)

Assays:
[1] = Selectivity index, ratio of IC50 for AChE (unknown origin) to IC50 for equine serum BChE
Cholinesterase [2] = molecular target: T1, Cholinesterase (Equus caballus, UniProt P81908); experiment: Inhibition of equine serum BChE using S-butyrylthiocholine chloride as substrate preincubated for 15 mins followed by substrate addition by Ellman's method
Method in brief: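 Modified Ellman assay with equine serum BChE in 0.1 M sodium phosphate, pH 8. Enzyme preincubated with sample (DMSO, 1% final) for 15 min at 25 °C. DTNB (10 mM stock) then added, followed by S-butyrylthiocholine chloride (14 mM stock). Triplicates, blank-corrected; % inhibition calculated relative to control.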

[3] = Selectivity ratio of IC50 for equine serum BChE to IC50 for AChE (unknown origin)
Acetylcholinesterase [4] = molecular target: T2, Acetylcholinesterase (Homo sapiens, UniProt P22303); experiment: Inhibition of AChE (unknown origin) using acetylthiocholine iodide as substrate preincubated for 15 mins followed by substrate addition by Ellman's method
Cholinesterase [5] = molecular target: T1, Cholinesterase; experiment: Mixed-type inhibition of equine serum BChE using S-butyrylthiocholine chloride as substrate by Dixon plot analysis
Method in brief: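 Equine serum BChE run in the same Ellman kinetic format, pH 8, with a 15 min 25 °C preincubation. Inhibitor at 0, 0.90 and 1.81 µM; S-butyrylthiocholine chloride at 1, 2, 4 and 8 mM; read at 412 nm. Inhibition mode, Km and Vmax taken from Lineweaver–Burk plots; Ki from Dixon plot.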

Acetylcholinesterase [6] = molecular target: T2, Acetylcholinesterase; experiment: Competitive inhibition of AChE (unknown origin) using acetylthiocholine iodide as substrate by Dixon plot analysis
Method in brief: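 Ellman kinetics on AChE, added as a 0.09 units/mL solution, in pH 8 phosphate buffer with a 15 min 25 °C preincubation. Inhibitor at 0, 0.70 and 1.40 µM; acetylthiocholine iodide at 1, 2, 4 and 8 mM; DTNB detection at 412 nm. Mode, Km and Vmax from Lineweaver–Burk plots; Ki from Dixon plot.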

T1 sequence (P81908 whole entry): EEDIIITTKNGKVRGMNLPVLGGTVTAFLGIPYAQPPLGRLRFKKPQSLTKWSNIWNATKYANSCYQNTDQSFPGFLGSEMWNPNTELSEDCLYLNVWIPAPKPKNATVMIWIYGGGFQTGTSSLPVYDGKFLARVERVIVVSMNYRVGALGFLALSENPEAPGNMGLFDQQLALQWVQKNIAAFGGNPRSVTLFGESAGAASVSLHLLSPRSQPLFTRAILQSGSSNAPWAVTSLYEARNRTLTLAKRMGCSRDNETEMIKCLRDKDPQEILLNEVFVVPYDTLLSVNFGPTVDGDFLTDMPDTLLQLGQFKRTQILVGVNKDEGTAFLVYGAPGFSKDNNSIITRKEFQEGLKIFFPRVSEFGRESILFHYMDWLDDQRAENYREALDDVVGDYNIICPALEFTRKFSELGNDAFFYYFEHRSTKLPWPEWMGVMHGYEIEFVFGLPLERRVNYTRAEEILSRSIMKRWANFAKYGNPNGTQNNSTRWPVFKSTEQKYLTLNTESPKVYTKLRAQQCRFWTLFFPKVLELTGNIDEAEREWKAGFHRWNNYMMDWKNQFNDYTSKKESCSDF
T2 sequence (P22303 whole entry): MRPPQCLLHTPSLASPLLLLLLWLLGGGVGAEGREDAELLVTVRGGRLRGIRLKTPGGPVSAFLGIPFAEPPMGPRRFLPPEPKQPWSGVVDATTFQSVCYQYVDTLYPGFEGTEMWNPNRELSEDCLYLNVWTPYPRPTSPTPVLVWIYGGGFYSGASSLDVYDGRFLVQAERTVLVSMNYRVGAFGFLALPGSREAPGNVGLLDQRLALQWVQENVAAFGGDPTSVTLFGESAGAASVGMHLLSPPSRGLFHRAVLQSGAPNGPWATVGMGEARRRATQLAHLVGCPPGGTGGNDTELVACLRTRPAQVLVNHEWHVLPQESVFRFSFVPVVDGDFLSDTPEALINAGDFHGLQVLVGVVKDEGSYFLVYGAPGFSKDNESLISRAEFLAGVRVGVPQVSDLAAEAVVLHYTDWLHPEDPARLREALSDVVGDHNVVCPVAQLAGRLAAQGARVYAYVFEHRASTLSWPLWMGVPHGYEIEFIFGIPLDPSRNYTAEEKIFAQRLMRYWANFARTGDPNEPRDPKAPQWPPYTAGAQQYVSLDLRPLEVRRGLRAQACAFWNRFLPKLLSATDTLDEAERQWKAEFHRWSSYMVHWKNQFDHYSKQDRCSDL

Structure (SMILES)	Ratio IC50 [1]	IC50 (Cholinesterase [2]) [µM]	Ratio IC50 [3]	IC50 (Acetylcholinesterase [4]) [µM]	Ki (Cholinesterase [5]) [µM]	Ki (Acetylcholinesterase [6]) [µM]
CN1CC[C@@H](C(=O)N2C/C(=C\c3cccc([N+](=O)[O-])c3)C(=O)[C@@]3(C2)[C@H](c2cccc([N+](=O)[O-])c2)CN(C)[C@]32C(=O)Nc3ccccc32)[C@@]12C(=O)Nc1ccccc12 (racemic)	0.2	12.3	5	2.47	–	–
C=CC(=O)N1C/C(=C\c2ccc(C)cc2)C(=O)[C@@]2(C1)[C@H](c1ccc(C)cc1)CN(C)[C@]21C(=O)Nc2ccccc21 (racemic)	0.81	9.28	1.24	7.49	–	–
CN1CC[C@@H](C(=O)N2C/C(=C\c3ccccc3Cl)C(=O)[C@@]3(C2)[C@H](c2ccccc2Cl)CN(C)[C@]32C(=O)Nc3ccccc32)[C@@]12C(=O)Nc1ccccc12 (racemic)	0.55	9.38	1.81	5.19	–	–
C=CC(=O)N1C/C(=C\c2ccc(Cl)cc2Cl)C(=O)[C@@]2(C1)[C@H](c1ccc(Cl)cc1Cl)CN(C)[C@]21C(=O)Nc2ccccc21 (racemic)	1.15	5.32	0.87	6.14	–	–
Cc1ccccc1/C=C1\CN(C(=O)[C@@H]2CCN(C)[C@]23C(=O)Nc2ccccc23)C[C@]2(C1=O)[C@H](c1ccccc1C)CN(C)[C@]21C(=O)Nc2ccccc21 (racemic)	0.75	12.5	1.33	9.43	–	–
C=CC(=O)N1C/C(=C\c2ccccc2F)C(=O)[C@@]2(C1)[C@H](c1ccccc1F)CN(C)[C@]21C(=O)Nc2ccccc21 (racemic)	2.14	3.21	0.47	6.88	6.76	–
C=CC(=O)N1C/C(=C\c2ccccc2OC)C(=O)[C@@]2(C1)[C@H](c1ccccc1OC)CN(C)[C@]21C(=O)Nc2ccccc21 (racemic)	0.97	4.22	1.03	4.1	–	–
C=CC(=O)N1C/C(=C\c2cccc([N+](=O)[O-])c2)C(=O)[C@@]2(C1)[C@H](c1cccc([N+](=O)[O-])c1)CN(C)[C@]21C(=O)Nc2ccccc21 (racemic)	0.69	7.74	1.45	5.34	–	–
CN1CC[C@@H](C(=O)N2C/C(=C\c3ccc(F)cc3)C(=O)[C@@]3(C2)[C@H](c2ccc(F)cc2)CN(C)[C@]32C(=O)Nc3ccccc32)[C@@]12C(=O)Nc1ccccc12 (racemic)	0.3	7.82	3.33	2.35	–	2.01
C=CC(=O)N1C/C(=C\c2ccccc2)C(=O)[C@@]2(C1)[C@H](c1ccccc1)CN(C)[C@]21C(=O)Nc2ccccc21 (racemic)	1.16	7.52	0.86	8.74	–	–
C=CC(=O)N1C/C(=C\c2cccc3ccccc23)C(=O)[C@@]2(C1)[C@H](c1cccc3ccccc13)CN(C)[C@]21C(=O)Nc2ccccc21 (racemic)	0.86	8.85	1.17	7.59	–	–
CN1CC[C@@H](C(=O)N2C/C(=C\c3ccccc3F)C(=O)[C@@]3(C2)[C@H](c2ccccc2F)CN(C)[C@]32C(=O)Nc3ccccc32)[C@@]12C(=O)Nc1ccccc12 (racemic)	0.83	7.44	1.2	6.18	–	–
C=CC(=O)N1C/C(=C\c2ccccc2C)C(=O)[C@@]2(C1)[C@H](c1ccccc1C)CN(C)[C@]21C(=O)Nc2ccccc21 (racemic)	1.03	3.86	0.97	3.97	–	–
C=CC(=O)N1C/C(=C\c2ccc(F)cc2)C(=O)[C@@]2(C1)[C@H](c1ccc(F)cc1)CN(C)[C@]21C(=O)Nc2ccccc21 (racemic)	2.3	3.39	0.43	7.8	–	–
C=CC(=O)N1C/C(=C\c2ccc(Cl)cc2)C(=O)[C@@]2(C1)[C@H](c1ccc(Cl)cc1)CN(C)[C@]21C(=O)Nc2ccccc21 (racemic)	1.24	6.77	0.81	8.4	–	–
CN1CC[C@@H](C(=O)N2C/C(=C\c3ccc(Cl)cc3Cl)C(=O)[C@@]3(C2)[C@H](c2ccc(Cl)cc2Cl)CN(C)[C@]32C(=O)Nc3ccccc32)[C@@]12C(=O)Nc1ccccc12 (racemic)	0.25	17.9	4.05	4.42	–	–
CN1CC[C@@H](C(=O)N2C/C(=C\c3cccc4ccccc34)C(=O)[C@@]3(C2)[C@H](c2cccc4ccccc24)CN(C)[C@]32C(=O)Nc3ccccc32)[C@@]12C(=O)Nc1ccccc12 (racemic)	0.26	19.1	3.88	4.93	–	–
CN1CC[C@@H](C(=O)N2C/C(=C\c3ccc(Cl)cc3)C(=O)[C@@]3(C2)[C@H](c2ccc(Cl)cc2)CN(C)[C@]32C(=O)Nc3ccccc32)[C@@]12C(=O)Nc1ccccc12 (racemic)	0.65	9.44	1.54	6.14	–	–
CN1CC[C@@H](C(=O)N2C/C(=C\c3ccccc3)C(=O)[C@@]3(C2)[C@H](c2ccccc2)CN(C)[C@]32C(=O)Nc3ccccc32)[C@@]12C(=O)Nc1ccccc12 (racemic)	0.28	9.34	3.55	2.63	–	–
C=CC(=O)N1C/C(=C\c2ccccc2Cl)C(=O)[C@@]2(C1)[C@H](c1ccccc1Cl)CN(C)[C@]21C(=O)Nc2ccccc21 (racemic)	1.22	4.2	0.82	5.12	–	–
Cc1ccc(/C=C2\CN(C(=O)[C@@H]3CCN(C)[C@]34C(=O)Nc3ccccc34)C[C@]3(C2=O)[C@H](c2ccc(C)cc2)CN(C)[C@]32C(=O)Nc3ccccc32)cc1 (racemic)	0.68	11.3	1.47	7.67	–	–
COc1ccccc1/C=C1\CN(C(=O)[C@@H]2CCN(C)[C@]23C(=O)Nc2ccccc23)C[C@]2(C1=O)[C@H](c1ccccc1OC)CN(C)[C@]21C(=O)Nc2ccccc21 (racemic)	0.45	10.4	2.2	4.73	–	–
